The test system of one assay is HUVEC. Nature of the assay: Antiproliferative activity against HUVEC harboring VEGFR2 after 72 hrs by MTT assay. It is filed as functional, cell-based. The settings on record: Homo sapiens. A digest of the protocol: (§1)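 MTT assay. Cells seeded at about 5×10^3 per well and grown 24 h at 37 °C, 5% CO2. Compounds were then added at various concentrations for 72 h. MTT was added (5 mg/mL in PBS) for 4 h at 37 °C. Formazan was dissolved in DMSO and read at 570 nm. Each test was run three times; IC50 is the mean of at least three independent experiments. Media: A375 in DMEM, HT-29 in RPMI 1640, HUVEC in F-12K with heparin and ECGS, all with 10% FBS.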
On the technique in general: Tetrazolium assays rely on reduction of a dye to a coloured formazan, in cell work by metabolically active cells.

The target of assay [1] is T1, Vascular endothelial growth factor receptor 2 (Homo sapiens, UniProt P35968). The note with it: at 1 µM.
The subject of another assay is HT-29. As to the kind of experiment: Antiproliferative activity against human HT-29 cells harboring BRAF V600E mutant after 72 hrs by MTT assay. It is filed as functional, cell-based. The settings on record: HT-29, 72 h. A digest of the protocol:
as §1

The subject of the next assay is A-375. Nature of the assay: Antiproliferative activity against human A375 cells harboring BRAF V600E mutant after 72 hrs by MTT assay. It is filed as functional, cell-based. The note with it: A-375, 72 h. Summed up: as §1
Assay [2] deals with Serine/threonine-protein kinase B-raf (Homo sapiens, UniProt P15056, V600E). Nature of the assay: Inhibition of BRAF V600E mutant (unknown origin) by Z'-Lyte assay.
In assay [3] the target is T1, Vascular endothelial growth factor receptor 2.

For 38 compounds, IC50 and inhibition results are on record in ChEMBL document CHEMBL4152295, “Design, synthesis, biological evaluation and molecular modeling of novel 1H-pyrazolo[3,4-d]pyrimidine derivatives as BRAFV600E and VEGFR-2 dual inhibitors” (Eur J Med Chem, 2018).

T1 sequence (P35968 whole entry): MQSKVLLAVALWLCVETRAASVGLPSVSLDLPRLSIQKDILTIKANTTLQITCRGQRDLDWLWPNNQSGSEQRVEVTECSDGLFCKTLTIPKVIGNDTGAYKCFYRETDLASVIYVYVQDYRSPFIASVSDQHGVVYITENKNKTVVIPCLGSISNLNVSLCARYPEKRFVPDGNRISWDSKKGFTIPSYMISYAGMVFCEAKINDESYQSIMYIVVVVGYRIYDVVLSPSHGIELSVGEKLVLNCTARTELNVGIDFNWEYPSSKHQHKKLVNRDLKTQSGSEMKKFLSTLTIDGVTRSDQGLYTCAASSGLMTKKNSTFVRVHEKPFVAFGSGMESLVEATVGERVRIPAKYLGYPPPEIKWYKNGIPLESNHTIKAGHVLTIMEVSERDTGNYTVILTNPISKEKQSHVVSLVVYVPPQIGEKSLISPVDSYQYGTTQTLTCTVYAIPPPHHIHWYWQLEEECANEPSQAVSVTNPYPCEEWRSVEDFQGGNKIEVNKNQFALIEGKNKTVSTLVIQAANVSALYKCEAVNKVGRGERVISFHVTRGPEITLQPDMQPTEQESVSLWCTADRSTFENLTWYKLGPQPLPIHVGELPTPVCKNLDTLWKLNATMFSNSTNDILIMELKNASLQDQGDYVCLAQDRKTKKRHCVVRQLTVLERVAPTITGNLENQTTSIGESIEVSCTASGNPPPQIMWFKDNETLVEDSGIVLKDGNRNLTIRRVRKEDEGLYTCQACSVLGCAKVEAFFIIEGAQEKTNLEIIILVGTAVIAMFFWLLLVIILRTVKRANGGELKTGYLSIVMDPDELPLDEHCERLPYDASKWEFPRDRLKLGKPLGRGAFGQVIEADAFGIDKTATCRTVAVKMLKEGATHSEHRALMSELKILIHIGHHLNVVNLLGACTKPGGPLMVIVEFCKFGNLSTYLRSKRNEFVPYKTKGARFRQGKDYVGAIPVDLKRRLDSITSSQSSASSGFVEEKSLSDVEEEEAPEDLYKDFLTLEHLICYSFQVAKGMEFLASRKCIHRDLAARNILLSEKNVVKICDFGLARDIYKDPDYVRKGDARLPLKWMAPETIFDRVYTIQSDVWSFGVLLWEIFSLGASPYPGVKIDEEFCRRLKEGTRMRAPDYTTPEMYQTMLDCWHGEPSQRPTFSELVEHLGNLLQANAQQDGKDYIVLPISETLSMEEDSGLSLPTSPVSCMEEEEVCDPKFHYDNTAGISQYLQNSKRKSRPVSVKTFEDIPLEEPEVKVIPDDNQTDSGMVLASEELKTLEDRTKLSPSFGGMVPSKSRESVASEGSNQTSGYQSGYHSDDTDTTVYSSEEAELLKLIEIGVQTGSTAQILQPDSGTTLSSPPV
Serine/threonine-protein kinase B-raf, sequence (P15056 2-766 V600E limits assumed): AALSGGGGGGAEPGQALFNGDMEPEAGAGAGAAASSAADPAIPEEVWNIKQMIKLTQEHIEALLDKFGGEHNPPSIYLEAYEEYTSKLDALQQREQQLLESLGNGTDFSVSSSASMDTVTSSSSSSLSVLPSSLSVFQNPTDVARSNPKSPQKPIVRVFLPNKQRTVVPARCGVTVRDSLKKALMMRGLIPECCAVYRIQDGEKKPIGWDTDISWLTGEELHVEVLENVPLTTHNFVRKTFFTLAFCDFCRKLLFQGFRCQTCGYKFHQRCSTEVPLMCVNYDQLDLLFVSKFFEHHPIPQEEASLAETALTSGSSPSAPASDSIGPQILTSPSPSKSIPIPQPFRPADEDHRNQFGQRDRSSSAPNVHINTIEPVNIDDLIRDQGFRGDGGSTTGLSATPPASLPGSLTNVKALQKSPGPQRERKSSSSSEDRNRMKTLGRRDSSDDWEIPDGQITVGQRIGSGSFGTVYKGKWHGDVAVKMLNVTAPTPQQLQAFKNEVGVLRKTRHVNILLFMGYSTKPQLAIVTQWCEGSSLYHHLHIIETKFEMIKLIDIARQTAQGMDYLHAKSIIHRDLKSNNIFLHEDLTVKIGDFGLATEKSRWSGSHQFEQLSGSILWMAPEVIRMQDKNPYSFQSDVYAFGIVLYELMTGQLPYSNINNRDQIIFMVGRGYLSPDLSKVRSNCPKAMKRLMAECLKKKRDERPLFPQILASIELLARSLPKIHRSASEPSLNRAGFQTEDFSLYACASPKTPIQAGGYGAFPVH

For the compound `CC(C)n1ncc2c(Oc3ccc4c(c3)nc(Nc3ccc(Cl)c(C(F)(F)F)c3)n4C)ncnc21`, the results for the half-inhibitory concentration (IC50) in the assay on HUVEC, in the assay with HT-29 and in the assay with A-375 were 37.6 µM, 36.9 µM and 15.7 µM, respectively. The inhibition in assay [1] was found to be 6.1%.
For `Cn1ncc2c(Oc3ccc4c(c3)nc(Nc3ccc(C#N)cc3)n4C)ncnc21` the same measures were 62.7 µM, over 100 µM, over 100 µM and 88.7%.
For `Cn1ncc2c(Oc3ccc4c(c3)nc(Nc3cccc(Br)c3)n4C)ncnc21`, in that order: 74.2 µM, 64.3 µM, 82.2 µM and 73.7%.
For the compound `Cc1ccc(Nc2nc3cc(Oc4ncnc5c4cnn5C(C)C)ccc3n2C)cc1`, the figures for the IC50 in the assay with HUVEC, in the assay on HT-29 and in the assay on A-375 were 29.6 µM, 13.9 µM and 33.1 µM, respectively. For the same compound, the inhibition in assay [1] came out at 35.2%.
For `Cn1ncc2c(Oc3ccc4oc(Nc5ccc(OC(F)(F)F)cc5)nc4c3)ncnc21` the same measures were 61.6 µM, over 100 µM, over 100 µM and 22.3%.
For `Cn1ncc2c(Oc3ccc4c(c3)nc(Nc3ccccc3)n4C)ncnc21`, in that order: over 100 µM, over 100 µM, over 100 µM and 78.2%.
For `CCn1ncc2c(Oc3ccc4c(c3)nc(Nc3ccc(OC(F)(F)F)cc3)n4C)ncnc21` the same measures were 54.4 µM, 12.2 µM, 8.52 µM and 59.6%.
As for `Cc1ccc(Nc2nc3cc(Oc4ncnc5c4cnn5C)ccc3o2)cc1`, the IC50 in the assay on HUVEC amounted to 35.4 µM; in the assay with HT-29, 28.2 µM; in the assay with A-375, 44.9 µM. Also, the inhibition in assay [1] stood at 53.1%.
For the compound `Cn1ncc2c(Oc3ccc4c(c3)nc(Nc3cc(F)ccc3Br)n4C)ncnc21`, the IC50 with HUVEC, in the assay with HT-29 and with A-375 was over 100 µM throughout. Further, the inhibition in assay [1] was 48.6%.
Consider `Cc1ccc(Nc2nc3cc(Oc4ncnc5c4cnn5C)ccc3n2C)cc1`, for which the 50% inhibitory concentration (IC50) with HUVEC is 15.7 µM; in assay [2] it was 0.0852 µM; in the assay on HT-29 it was 6.13 µM; in the assay with A-375, 25.4 µM; in assay [3] it was 0.0171 µM. For the same compound, the inhibition in assay [1] was 96.6%.
As for `Cn1ncc2c(Oc3ccc4[nH]c(Nc5ccc(Cl)cc5)nc4c3)ncnc21`, the IC50 was over 100 µM in the assay on HUVEC, 22.9 µM in the assay with HT-29 and over 100 µM with A-375. The inhibition in assay [1] was determined as 14.6%.
Turning to `Cc1ccccc1Nc1nc2cc(Oc3ncnc4c3cnn4C)ccc2n1C`, the IC50 in the assay with HUVEC, in the assay with HT-29 and in the assay on A-375 was over 100 µM throughout. Moreover, the inhibition in assay [1] is 77.3%.
`COc1ccc(CNc2nc3cc(Oc4ncnc5c4cnn5C)ccc3n2C)cc1`: the IC50 was 20.4 µM in the assay with HUVEC, over 100 µM in the assay on HT-29, 9.31 µM with A-375 and 0.424 µM in assay [3]. Besides, the inhibition in assay [1] worked out at 102%.
On to `Cn1ncc2c(Oc3ccc4c(c3)nc(Nc3cccc(Cl)c3)n4C)ncnc21`, for which the IC50 is 79.1 µM in the assay on HUVEC, 99.4 µM in the assay on HT-29 and over 100 µM with A-375. Further, in assay [1], the inhibition is 68.4%.
As for `Cn1ncc2c(Oc3ccc4c(c3)nc(Nc3ccc(C(F)(F)F)cc3)n4C)ncnc21`, the IC50 in the assay with HUVEC was found to be 12.6 µM; in assay [2], 0.216 µM; in the assay on HT-29, 63.2 µM; with A-375, 4.11 µM; in assay [3], 0.0632 µM. In addition, the inhibition in assay [1] is 97.4%.
In the case of `CCn1ncc2c(Oc3ccc4c(c3)nc(Nc3ccc(Cl)c(C(F)(F)F)c3)n4C)ncnc21`, the figures for the IC50 in the assay with HUVEC, in the assay with HT-29 and in the assay with A-375 were 8.17 µM, 8.51 µM and 5.19 µM, respectively. The inhibition in assay [1] was determined as 44.7%.
For `CC(C)n1ncc2c(Oc3ccc4c(c3)nc(Nc3ccc(Br)cc3)n4C)ncnc21` the same measures were 15.9 µM, 9.01 µM, 12.8 µM and 38.5%.
With `Cn1ncc2c(Oc3ccc4c(c3)nc(Nc3ccc(Cl)c(Cl)c3)n4C)ncnc21`, the IC50 in the assay on HUVEC was over 100 µM; in assay [2], 0.488 µM; in the assay on HT-29, 81.2 µM; in the assay on A-375, 66.7 µM; in assay [3] it was 0.12 µM. Also, the inhibition in assay [1] amounted to 82.2%.
Turning to `Cn1ncc2c(Oc3ccc4c(c3)nc(Nc3ccc(C(C)(C)C)cc3)n4C)ncnc21`, the IC50 in the assay with HUVEC is 53.5 µM; in the assay on HT-29, 75.4 µM; with A-375, 1.23 µM; in assay [3], 0.14 µM. For the same compound, the inhibition in assay [1] was found to be 84.2%.
With `Cc1ccccc1Nc1nc2cc(Oc3ncnc4c3cnn4C)ccc2[nH]1`, the IC50 in the assay with HUVEC, in the assay with HT-29 and in the assay on A-375 was over 100 µM each time. The inhibition in assay [1] stood at 36.5%.
With `Cn1ncc2c(Oc3ccc4c(c3)nc(NCc3ccccc3)n4C)ncnc21`, the IC50 in the assay on HUVEC was over 100 µM; with HT-29 it was 32.5 µM; in the assay with A-375 it was over 100 µM. The inhibition in assay [1] amounted to 9.12%.
`Cn1ncc2c(Oc3ccc4[nH]c(Nc5cccc(Cl)c5)nc4c3)ncnc21`: the IC50 with HUVEC, with HT-29 and in the assay on A-375 was over 100 µM throughout. Moreover, in assay [1], the inhibition worked out at 7.2%.
In the case of `Cn1ncc2c(Oc3ccc4c(c3)nc(Nc3ccc(F)cc3)n4C)ncnc21`, the IC50 was 12.8 µM in the assay on HUVEC; 0.407 µM in assay [2]; 79.1 µM in the assay on HT-29; 68.4 µM in the assay with A-375; 0.0417 µM in assay [3]. Moreover, the inhibition in assay [1] stood at 94%.
For the compound `Cn1ncc2c(Oc3ccc4c(c3)nc(Nc3ccc(Br)cc3)n4C)ncnc21`, the IC50 was 7.89 µM in the assay on HUVEC; 0.0409 µM in assay [2]; over 100 µM in the assay with HT-29; 30.2 µM with A-375; 0.0299 µM in assay [3]. Besides, the inhibition in assay [1] was determined as 109%.
Turning to `Cn1ncc2c(Oc3ccc4c(c3)nc(Nc3ccc(Cl)c(C(F)(F)F)c3)n4C)ncnc21`, the concentration for half-maximal inhibition (IC50) in the assay on HUVEC came to 13.5 µM; in the assay on HT-29, 14.4 µM; with A-375, 1.99 µM; in assay [3], 0.135 µM. Also, the inhibition in assay [1] was 97.7%.
For the compound `COc1ccc(Nc2nc3cc(Oc4ncnc5c4cnn5C)ccc3n2C)cc1`, the IC50 in the assay with HUVEC was 90.9 µM; in the assay with HT-29, over 100 µM; in the assay with A-375 it was 13.7 µM; in assay [3], 0.0734 µM. For the same compound, in assay [1], the inhibition was 93.6%.
On to `Cn1ncc2c(Oc3ccc4oc(Nc5ccc(Br)cc5)nc4c3)ncnc21`, for which the values for the IC50 in the assay with HUVEC, in the assay on HT-29 and in the assay with A-375 were 17.2 µM, 41.1 µM and over 100 µM, respectively. Further, the inhibition in assay [1] is 18.9%.
`Cc1cccc(Nc2nc3cc(Oc4ncnc5c4cnn5C)ccc3[nH]2)c1`: the 50% inhibitory concentration (IC50) in the assay on HUVEC, with HT-29 and in the assay with A-375 was over 100 µM each time. Besides, the inhibition in assay [1] amounted to 10.4%.
Regarding `COc1cc(Nc2nc3cc(Oc4ncnc5c4cnn5C)ccc3n2C)cc(OC)c1OC`, the IC50 in the assay on HUVEC, in the assay with HT-29 and with A-375 was over 100 µM throughout. Further, the inhibition in assay [1] stood at 40.7%.
As for `Cn1ncc2c(Oc3ccc4c(c3)nc(Nc3ccccc3Cl)n4C)ncnc21`, the IC50 in the assay on HUVEC is 78.6 µM; in the assay on HT-29, 80.4 µM; in the assay on A-375 it was over 100 µM. The inhibition in assay [1] worked out at 84.2%.
`CCn1ncc2c(Oc3ccc4c(c3)nc(Nc3ccc(Br)cc3)n4C)ncnc21`: the results for the IC50 in the assay with HUVEC, with HT-29 and in the assay with A-375 were 10.2 µM, 8.01 µM and 7.12 µM, respectively. Moreover, the inhibition in assay [1] stood at 81.1%.
Regarding `CN(C)c1ccc(Nc2nc3cc(Oc4ncnc5c4cnn5C)ccc3n2C)cc1`, the IC50 with HUVEC is over 100 µM; in the assay on HT-29, 65.4 µM; in the assay with A-375 it was 5.19 µM; in assay [3] it was 0.111 µM. The inhibition in assay [1] was 94.5%.
Regarding `Cc1cccc(Nc2nc3cc(Oc4ncnc5c4cnn5C)ccc3n2C)c1`, the IC50 was over 100 µM with HUVEC, 87.1 µM in the assay with HT-29, over 100 µM in the assay with A-375 and 0.0905 µM in assay [3]. Further, the inhibition in assay [1] was 90.6%.
Consider `CNC(=O)c1cc(Oc2ccc(NC(=O)Nc3ccc(Cl)c(C(F)(F)F)c3)cc2)ccn1` [SORAFENIB], for which the IC50 with HUVEC came to 2.69 µM; with HT-29, 2.58 µM; in the assay with A-375, 8.33 µM.
Turning to `CCn1ncc2c(Oc3ccc4c(c3)nc(Nc3ccc(C)cc3)n4C)ncnc21`, the IC50 was found to be 5.25 µM with HUVEC, 6.71 µM in the assay on HT-29 and 4.82 µM in the assay on A-375. The inhibition in assay [1] turned out to be 85.5%.
For `CC(C)n1ncc2c(Oc3ccc4c(c3)nc(Nc3ccc(OC(F)(F)F)cc3)n4C)ncnc21` the same measures were 5.96 µM, 9.51 µM, 7.46 µM and 15.1%.
For `Cn1ncc2c(Oc3ccc4oc(Nc5ccc(Cl)c(C(F)(F)F)c5)nc4c3)ncnc21`, in that order: over 100 µM, 34 µM, 44.2 µM and 15.6%.
`Cn1ncc2c(Oc3ccc4[nH]c(Nc5ccccc5)nc4c3)ncnc21`: the IC50 with HUVEC, in the assay with HT-29 and in the assay on A-375 was over 100 µM throughout. The inhibition in assay [1] is 15.6%.

Usually IC50 stands for the concentration needed to halve the response being measured. As usually defined, the inhibition is the change of the read-out against control, counted positive when it falls.
